Data on 17 compounds can be found in ChEMBL document CHEMBL1149584, “Synthesis and structure-activity relationships of new antiproliferative and proapoptotic retinoid-related biphenyl-4-yl-acrylic acids” (Bioorg Med Chem, 2007).

A word on the IC50: it is the concentration that inhibits the measured activity by half.

The nature of test [1]: Antiproliferative activity against human cisplatin-resistant IGROV1/Pt1 cells with p53 mutation after 72 hrs. Format: functional, cell-based, IGROV-1. In outline: (§1)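 Ovarian carcinoma cells in log-phase growth were seeded in duplicate. Drug was added 24 h after seeding and exposure lasted 72 h. Cells were harvested and counted with a cell counter. IC₅₀ is the concentration giving a 50% drop in cell number versus untreated control.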

Test [2] deals with IGROV-1. In words: Antiproliferative activity against human IGROV1 cells after 72 hrs. Format: functional, cell-based. The conditions noted are these: IGROV-1, 72 h. In outline: as §1
The subject of the next test is NB-4. Description: Antiproliferative activity against human NB4 cells after 72 hrs. As to conditions: NB-4, 72 h. Format: functional, cell-based. An outline of the steps: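 Leukemia cells were exposed to drug for 24 h, and growth inhibition was assessed at 72 h by cell counting. IC₅₀ is the concentration giving a 50% drop in cell number versus untreated control.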

The subject of test [3] is IGROV-1. In words: Cell cycle arrest in IGROV1 cells assessed as accumulation at subG1 phase by FAC scan flow cytometry. Format: functional, cell-based. As to conditions: Homo sapiens, TDE = time-dependent effect. An outline of the steps:
(§2)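 Cells treated at the IC₈₀ concentration. Cell cycle distribution of propidium iodide-stained cells measured by FACScan flow cytometry at 24, 48 and 72 h of treatment. One experiment representative of three.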

The subject of test [4] is IGROV-1. Description: Induction of DNA damage in IGROV1 cells assessed as p53 protein phosphorylation after 6 hrs. Format: functional, cell-based. The conditions noted are these: Homo sapiens.
Test [5] concerns IGROV-1. Description: Induction of DNA damage in IGROV1 cells assessed as RPA2 protein phosphorylation after 6 hrs. As to conditions: Homo sapiens. It is filed as functional, cell-based.
Test [6] relates to IGROV-1. Description: Cell cycle arrest in IGROV1 cells assessed as accumulation at G1/S phase by FAC scan flow cytometry. It is filed as functional, cell-based. As to conditions: Homo sapiens. An outline of the steps: as §2
For orientation: Flow cytometry measures light scatter and fluorescence of single cells or particles in a stream.

Test [7] deals with IGROV-1. In words: Induction of apoptosis in IGROV1 cells after 72 hrs by TUNEL assay. Set-up: concentration or dose not given beside the values. It is filed as functional, Homo sapiens. In outline:
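Cells exposed to drug for 72 h, fixed in 4% paraformaldehyde for 60 min at room temperature, then washed and resuspended in ice-cold PBS. Apoptosis detected by TUNEL and analyzed by flow cytometry.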

Test [8] has as its target T1, MAP kinase p38 (Homo sapiens) (UniProt O15264+Q15759+Q16539+P53778). In words: Activation of p38 kinase in IGROV1/Pt1 cells with p53 mutation assessed as phosphorylation after 18 hrs. It is filed as cell-based. As to conditions: IGROV-1. An outline of the steps: (§3)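 Cells treated for 18 h at each compound's IC₈₀ concentration. Lysates analyzed by Western blot with phospho-specific antibodies to detect activated JNK and p38.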

The target of test [9] is c-Jun N-terminal kinase, JNK (Homo sapiens) (UniProt P45983+P53779+P45984). In words: Activation of JNK in IGROV1 cells assessed as phosphorylation after 18 hrs. Format: cell-based. The conditions noted are these: IGROV-1. In outline:
as §3

The target in test [10] is T1, MAP kinase p38 (Homo sapiens). Description: Activation of p38 kinase in IGROV1 cells assessed as phosphorylation after 18 hrs. As to conditions: IGROV-1. It is filed as cell-based. In outline:
as §3

For test [11], the system named is IGROV-1. In words: Induction of DNA damage in IGROV1 cells assessed as H2AX histone phosphorylation after 6 hrs. It is filed as functional, cell-based. The conditions noted are these: Homo sapiens.
Setting [12] is: Homo sapiens, IGROV-1/Pt1, 72 h.

Molecules are shown by their SMILES. Calls of active or inactive are those of the source. No cut-off for these calls is given here.

With `COc1c(O)cc(-c2ccc(/C=C/C(=O)O)cc2)cc1C12CC3CC(CC(C3)C1)C2`, the 50% inhibitory concentration (IC50) in [1] (setting [12]) was 970 nM; in the test on IGROV-1 [2], 570 nM; in the test on NB-4, 550 nM. Also, the figures for the Activity entry in the test on IGROV-1 [3] and with IGROV-1 [7] were “tde” and 20%, respectively. Also, the outcome with IGROV-1 [4], with IGROV-1 [5] and in the test on IGROV-1 [6] was Active.
Take `COc1ccc(-c2ccc(/C=C(/Br)C(=O)O)cc2)cc1C12CC3CC(CC(C3)C1)C2`: the IC50 in [1] (setting [12]) was > 10000 nM; in the test on IGROV-1 [2] it was 30600 nM; in the test on NB-4, 41000 nM.
In [1] (setting [12]), `O=C(O)/C=C/c1ccc(-c2ccc(O)c(C34CC5CC(CC(C5)C3)C4)c2)cc1` [ADAROTENE] returned an IC50 of 400 nM. Further, the result (in the test with IGROV-1 [4]; in the test on IGROV-1 [5]; in test [8]) was Active. The compound also had an Activity in the test on IGROV-1 [7] of 51%.
Consider `O=C(O)/C(Br)=C\c1ccc(-c2cc3c(c(C45CC6CC(CC(C6)C4)C5)c2)OCO3)cc1`, for which the IC50 in [1] (setting [12]) came to 34100 nM; in the test on IGROV-1 [2], 36600 nM; with NB-4, 72300 nM.
Regarding `O=C(O)/C=C/c1ccc(-c2cc(CO)c(O)c(C34CC5CC(CC(C5)C3)C4)c2)cc1`, the IC50 in [1] came to 1040 nM; in the test with IGROV-1 [2], 760 nM; in the test with NB-4, 190 nM. The outcome in the test with IGROV-1 [4] and with IGROV-1 [5] was Active. Moreover, in the test on IGROV-1 [7], the Activity stood at 45%.
As to `O=C(O)C#Cc1ccc(-c2cc3c(c(C45CC6CC(CC(C6)C4)C5)c2)OCO3)cc1`, the IC50 in test [1] (setting [12]) turned out to be 4800 nM; with IGROV-1 [2], 3600 nM; in the test on NB-4, 2000 nM.
Turning to `COc1cc(-c2ccc(/C=C/C(=O)O)cc2)cc(C23CC4CC(CC(C4)C2)C3)c1OC`, the values for the half-inhibitory concentration (IC50) (in [1] (setting [12]); with IGROV-1 [2]; with NB-4) were 2400 nM, 710 nM and 1890 nM, respectively.
In the case of `COc1cc(-c2ccc(/C=C/C(=O)O)cc2)cc(C23CC4CC(CC(C4)C2)C3)c1O`, the IC50 with IGROV-1 [2] came to 520 nM; in the test with NB-4, 270 nM.
With `O=C(O)/C=C/c1ccc(-c2cc3c(c(C45CC6CC(CC(C6)C4)C5)c2)OCO3)cc1`, the half-maximal inhibitory concentration (IC50) in [1] (setting [12]) came to 460 nM; with IGROV-1 [2], 390 nM; in the test on NB-4, 260 nM. Besides, the outcome (in test [9]; in test [10]; with IGROV-1 [4]; in the test with IGROV-1 [5]; with IGROV-1 [6]) was Active. Also, the Activity entry with IGROV-1 [3] is “tde”; with IGROV-1 [7] it was 50%.
In the case of `CC(=O)NCc1cc(-c2ccc(/C=C/C(=O)O)cc2)cc(C23CC4CC(CC(C4)C2)C3)c1O`, the concentration for half-maximal inhibition (IC50) amounted to 2890 nM in [1] (setting [12]), 1240 nM in the test on IGROV-1 [2] and 990 nM with NB-4.
`COc1ccc(-c2ccc(/C=C/C(=O)O)cc2)cc1C12CC3CC(CC(C3)C1)C2`: the IC50 in test [1] (setting [12]) stood at 1430 nM; in the test with IGROV-1 [2], 1190 nM; with NB-4, 1100 nM. The Activity entry in the test with IGROV-1 [3] is “tde”; with IGROV-1 [7] it was 47%. For the same compound, the outcome in the test with IGROV-1 [4], with IGROV-1 [11], in the test on IGROV-1 [5] and with IGROV-1 [6] was Active.
On to `Cl.NCc1cc(-c2ccc(/C=C/C(=O)O)cc2)cc(C23CC4CC(CC(C4)C2)C3)c1O`, for which the IC50 turned out to be 390 nM in test [1] (setting [12]), 450 nM in the test with IGROV-1 [2] and 180 nM in the test on NB-4. Further, the Activity result in the test on IGROV-1 [3] is “tde”; in the test with IGROV-1 [7], 55%. Further, the outcome with IGROV-1 [4], in the test with IGROV-1 [5] and in the test on IGROV-1 [6] was Active.
On to `O=C(O)/C=C/c1ccc(-c2cccc(C34CC5CC(CC(C5)C3)C4)c2)cc1`, for which the IC50 came out at 21900 nM in test [1] (setting [12]) and 18800 nM in the test on IGROV-1 [2].
In the case of `COc1ccc(-c2ccc(/C=C(\Br)C(=O)O)cc2)cc1C12CC3CC(CC(C3)C1)C2`, the IC50 was > 20000 nM in test [1] (setting [12]), > 20000 nM with IGROV-1 [2] and 17900 nM in the test with NB-4.
In the case of `COc1ccc(-c2ccc(C#CC(=O)O)cc2)cc1C12CC3CC(CC(C3)C1)C2`, the results for the IC50 (in [1] (setting [12]); in the test with IGROV-1 [2]) were 4800 nM and 1700 nM, respectively.
Regarding `O=C(O)/C=C/c1ccc(-c2cc3c(c(C45CC6CC(CC(C6)C4)C5)c2)OCCO3)cc1`, the IC50 in [1] (setting [12]) came to 480 nM; with IGROV-1 [2], 230 nM; in the test with NB-4 it was 110 nM. Besides, the figures for the Activity entry in the test with IGROV-1 [3] and with IGROV-1 [7] were “tde” and 30%, respectively. In addition, the outcome with IGROV-1 [4], in the test on IGROV-1 [5] and in the test on IGROV-1 [6] was Active.
As for `O=Cc1cc(-c2ccc(/C=C/C(=O)O)cc2)cc(C23CC4CC(CC(C4)C2)C3)c1O`, the IC50 in test [1] (setting [12]) turned out to be 2720 nM; with IGROV-1 [2] it was 1640 nM; with NB-4 it was 1610 nM.
